Experimental data from ChEMBL document CHEMBL1146498, “Excisanin H, a novel cytotoxic 14,20-epoxy-ent-kaurene diterpenoid, and three new ent-kaurene diterpenoids from Rabdosia excisa” (J Nat Prod, 2004).
≈ marks a conversion by molar mass, not a printed value.

These compounds were tested on P388 (assay: Cytotoxicity against mouse P388 cells).
Assay type: functional, cell-based
Procedure, shortened: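 In vitro assay on P388 murine leukemia cells; cytotoxic activity expressed as IC50, reported in μg/mL.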
C=C1C(=O)[C@@]23[C@@H](CC[C@@H]1[C@H]2O)[C@@]12C(=O)O[C@@H]3C[C@@H]1C(C)(C)CC[C@@H]2O showed an IC50 of 0.77 µg/mL (≈ 2.22 µM).
With C=C1C(=O)[C@@]23[C@H](O)C[C@@H]4[C@@](C)(COC(C)=O)CC[C@H](O)[C@@]4(C)[C@@H]2CC[C@@H]1[C@H]3O the IC50 was 0.72 µg/mL (≈ 1.83 µM).
C=C1C(=O)[C@@]23[C@H](O)C[C@@H]4[C@@](C)(CO)CC[C@H](O)[C@@]4(C)[C@@H]2CC[C@@H]1[C@H]3O was tested, and the IC50 was 0.92 µg/mL (≈ 2.63 µM).
In the case of C=C1C(=O)[C@@]23[C@H](O)C[C@@H]4C(C)(C)CC[C@H](O)[C@@]4(C)[C@@H]2C[C@H](O)[C@@H]1[C@H]3O [EXCISANIN A], the IC50 is reported as 1.11 µg/mL (≈ 3.17 µM).
With C=C1C(=O)[C@@]23[C@H](O)C[C@@H]4C(C)(C)CC[C@H](O)[C@@]4(C)[C@@H]2C[C@H](OC(C)=O)[C@@H]1[C@H]3O [EXCISANIN B] the IC50 was 0.63 µg/mL (≈ 1.61 µM).
Work on C=C1C(=O)[C@]23[C@H](O)C[C@@H]4C(C)(C)CC[C@H](O)[C@]45CO[C@]2(O)[C@H]1CC[C@@H]53 [EXCISANIN H] yielded an IC50 of 0.96 µg/mL (≈ 2.76 µM).
Work on C=C1C(=O)[C@@]23[C@H](O)C[C@@H]4C(C)(C)CCC[C@@]4(CO)[C@@H]2C[C@H](O)[C@@H]1[C@H]3O [EXCISANIN I] yielded an IC50 of 0.87 µg/mL (≈ 2.48 µM).
C=C1C(=O)[C@@]23[C@H](O)C[C@@H]4[C@@](C)(CO)CCC[C@@]4(CO)[C@@H]2CC[C@@H]1[C@H]3O [EXCISANIN J] showed an IC50 of 0.92 µg/mL (≈ 2.63 µM).
For C=C1C(=O)[C@@]23[C@H](O)C[C@@H]4C(C)(C)CC[C@H](O)[C@@]4(COC(C)=O)[C@@H]2CC[C@@H]1[C@H]3O [HENRYIN], the IC50 was 0.58 µg/mL (≈ 1.48 µM).
Work on C=C1C(=O)[C@@]23[C@H](O)C[C@@H]4C(C)(C)CC[C@H](O)[C@@]4(CO)[C@@H]2CC[C@@H]1[C@H]3O [KAMEBAKAURIN] yielded an IC50 of 0.82 µg/mL (≈ 2.34 µM).
For C=C1C(=O)[C@@]23[C@H](O)C[C@@H]4C(C)(C)CC[C@H](O)[C@@]4(C)[C@@H]2CC[C@@H]1[C@H]3O [KAMEBANIN], the IC50 was 0.69 µg/mL (≈ 2.06 µM).
C=C1C(=O)[C@]23[C@H](O)[C@H]1CC[C@H]2[C@@]12CO[C@@]3(O)C[C@@H]1C(C)(C)CC[C@@H]2O [MEGATHYRIN A] showed an IC50 of 0.77 µg/mL (≈ 2.21 µM).
For C=C1C(=O)[C@@]23[C@H](O)C[C@@H]4[C@@](C)(CO)CCC[C@@]4(C)[C@@H]2C[C@H](O)[C@@H]1[C@H]3O [RABDOKUNMIN C], the IC50 was 1.06 µg/mL (≈ 3.02 µM).
Work on C=C1C(=O)[C@@]23[C@H](O)C[C@@H]4C(C)(C)CC[C@H](O)[C@@]4(CO)[C@@H]2C[C@H](O)[C@@H]1[C@H]3O [RABDOSERRIN B] yielded an IC50 of 1.01 µg/mL (≈ 2.76 µM).
